Reference: PubChem BioAssay AID651950 (The Scripps Research Institute Molecular Screening Center, 2012)
The source made the active and inactive calls. No rule for the calls is given here.

Assay: Hsp70 transcriptional activators, SAR follow-up, cell-based, HeLa, Hsp70 promoter luciferase, luminescence (AID 651950)
Conditions: HeLa hsp70.1pr-luc reporter; at 99 µM (top of the series)
Method in brief: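 detection: luciferase luminescence; read-out: % activation relative to DMSO and MG132 controls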
With `COc1cccc(N2C(=O)NC(=O)/C(=C/C=C/c3ccccc3[N+](=O)[O-])C2=O)c1` the activation was -1.6% (inactive).
In the case of `O=[N+]([O-])c1c(Nc2ccc(Cl)cc2)cc(Cl)c2nonc12`, the activation is reported as -0.9% (active).
In the case of `O=C1NC(=O)N(c2cccc(Cl)c2)C(=O)/C1=C\C=C\c1ccccc1`, the activation is reported as -0.7% (active).
In the case of `O=C1NC(=O)N(c2cccc(Br)c2)C(=O)/C1=C/C=C/c1ccccc1`, the activation is reported as -0.8% (active).
With `O=C1/C(=C/c2ccncc2)CCC/C1=C\c1ccncc1` the activation was -1.1% (active).
In the case of `O=c1c([N+](=O)[O-])c(Cl)c2ccccc2n1Cc1ccccc1`, the activation is reported as -0.4% (inactive).
In the case of `COc1cc(C(=O)/C(=C/c2cccnc2)c2nc3ccccc3o2)cc(OC)c1OC`, the activation is reported as -1.5% (inactive).
